Source: ChEMBL document CHEMBL1121565, “Antiarrhythmic activity of amitriptyline analogues in conscious dogs after myocardial infarction: cyproheptadinium methiodide” (1980)

Tests used:
[1] = test system: Canis familiaris; assay: Heart beat rate was measured in dogs after subsequent administration of 50 micorg/Kg 30 min after administration of 25 ug/Kg dose of the compound; type: functional, Canis lupus familiaris
In short: (§1)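 Anesthetized dogs with no cardiac insult were allowed about 30 min to stabilize after surgery, then given 25 µg/kg iv, followed by 50 µg/kg 30 min later. Arterial pressure, lead II ECG from limb needle electrodes, ECG-derived heart rate and left ventricular dp/dt at 50 mmHg developed pressure were recorded at 100 mm/s. Values before and 5 min after dosing were compared by Student's t test, p < 0.05.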

[2] = species: Canis familiaris; assay: Heart beat rate was measured in dogs prior to the treatment with compound; type: functional, Canis lupus familiaris; in short: as §1
[3] = test system: Canis familiaris; assay: Evaluated for the antiarrhythmic activity in conscious dogs after myocardial infarction by observing 50% reduction in ectopic rate..; type: functional, Canis lupus familiaris, Heart
In short: (§2)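 After 30-45 min of adjustment with lead II ECG recording (about 80-85% ectopic complexes), drug was given iv through a foreleg vein in 0.5 mL increments at 2-min intervals. Dosing stopped at sinus rhythm or 3.0 mg/kg total.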

[4] = species: Canis familiaris; assay: Myocardial contractility was measured in dogs prior to the treatment with compound; type: functional, Canis lupus familiaris, Myocardium; in short: as §1
[5] = test system: Canis familiaris; assay: Evaluated for the antiarrhythmic activity in conscious dogs after myocardial infarction by observing for conversion to sinus rhythm.; type: functional, Canis lupus familiaris, Heart; in short: as §2
[6] = test system: Canis familiaris; assay: Compound was tested for its activity against altering of mean arterial blood pressure when administered with a dose of 25 ug/Kg; Could not significantly alter; type: functional, organism-based; conditions: Canis lupus familiaris; Artery; in short: as §1
[7] = test system: Canis familiaris; assay: Myocardial contractility was measured in dogs after 5 min of administration of 25 ug/Kg dose of the compound; type: functional, Canis lupus familiaris, Myocardium; in short: as §1
[8] = test system: Canis familiaris; assay: Heart beat rate was measured in dogs after 5 min of administration of 25 ug/Kg dose of the compound; type: functional, Canis lupus familiaris; in short: as §1

SMILES | Heart beat [1] [beats min-1] | Heart beat [2] [beats min-1] | Dose [3] [µM/kg] | Activity [4] [mmHg s-1] | Dose [5] [µM/kg] | Activity [6] | Activity [7] [mmHg s-1] | Heart beat [8] [beats min-1]
C[N+]1(C)CCC(=C2c3ccccc3C=Cc3ccccc32)CC1.[I-] | 196 | 148 | 0.03 | 2333 | 0.042 | Could not significantly alter | 3250 | 174
CN(C)CCC=C1c2ccccc2CCc2ccccc21 [AMITRIPTYLINE] |  |  | 3.97 |  | 4.69 |  |  | 
CCN(CC)CC(=O)Nc1c(C)cccc1C.Cl |  |  | 5.54 |  | 9.97 |  |  | 
CN1CCC(=C2c3ccccc3C=Cc3ccccc32)CC1 [CYPROHEPTADINE] |  |  | 0.69 |  | 1.04 |  |  | 
CN(C)CCC=C1c2ccccc2C=Cc2ccccc21 [CYCLOBENZAPRINE] |  |  | 3.99 |  | 6.17 |  |  | 
